The test system of test [1] is slow skeletal muscle (soleus) fibers. The test is described as follows: Calcium sensitivity of force generation in slow skeletal muscle. As to conditions: 20 μM compound. The class given is cell-based, rat. The procedure, abridged: (§1)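 Four male Sprague Dawley rats (7–9 months); cardiac trabeculae (n=10) and soleus fibers (n=10), soleus fibers typed slow by SDS-PAGE. Force measured in activating solutions of graded pCa, first without then with 20 μM test compound. pCa50 taken from force–pCa curve fits, and the with/without difference was analysed per preparation by paired Student's t-test. Maximal force was the mean of pCa 4.0 activations (every third; n=6), without then with compound.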

The target of test [2] is hydrophobic patch of cNTnC in the presence of cTnIsp. The note with it: cited from earlier work.
A further test relates to cardiac trabeculae. The test is described as follows: Calcium sensitivity of force generation in isolated cardiac trabeculae. The note with it: 20 μM compound. The test is classed as cell-based, rat. The procedure, abridged: as §1

Like-named read-outs stand apart in the source and are kept apart here.

Data on 4 molecules can be found in PMC9934531 (bioRxiv, 2023).

Regarding `O=C(CSc1nc(-c2ccccc2)c(-c2ccccc2)[nH]1)Nc1nccs1` [Compound 7930079, 2-[(4,5-diphenyl-1H-imidazol-2-yl)thio]-N-1,3-thiazol-2-ylacetamide], the “effect on average maximal force generation” value in test [1] (pCa 4.0, slow fibers, P=0.39) is recorded as “no effect”. In addition, the “shift of force/pCa curve to higher sensitivity (ΔpCa50)” value is listed as 0.20 ± 0.03 pCa unit in test [1] (rat slow fibers, n=10, P<.01) and 0.05 ± 0.04 pCa unit with cardiac trabeculae (rat cardiac trabeculae, n=10, P<.01). The Kd in test [2] (read-out: apparent experimental binding affinity) was 1.45 ± 0.09 µM. In the test with cardiac trabeculae (pCa 4.0, cardiac trabeculae, P=0.001), the “decrease in average maximal force” value is listed as 8%.
As for `CN1CCN(CCCN2c3ccccc3Sc3ccc(C(F)(F)F)cc32)CC1` [TFP, trifluoperazine], in test [2], the Kd is 110 ± 20 µM.
On to `CC(C)COCC(CN(Cc1ccccc1)c1ccccc1)N1CCCC1` (centres unmarked) [bepridil], for which, in test [2], the Kd was 380 ± 60 µM.
As for `C[C@@H]1CC(=O)NN=C1c1ccc(NN=C(C#N)C#N)cc1` [levosimendan], the Kd in test [2] was approximately 700 µM.
